ChEMBL document CHEMBL1127651, “Molecular requirements for the inhibition of the tetracycline antiport protein and the effect of potent inhibitors on the growth of tetracycline-resistant bacteria” (J Med Chem, 1994)
Values after ≈ are worked out from the molar mass of the structure shown. Active and inactive are the calls of the source. The rule behind the calls is not given here.

Key:
Enterococcus faecalis [1] = assay: Minimum inhibitory activity against tetracycline-susceptible Enterococcus faecalis strain ATCC 9790; assay type: functional
Procedure, shortened: (§1)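 Broth dilution MIC in Luria broth. Two-fold dilutions from a 10 mg/mL stock in H₂O or 1:1 H₂O/MeOH, test range 200–0.030 µg/mL, incubated 18–20 h at 37 °C. MIC = lowest amount inhibiting growth.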

Escherichia coli [2] = assay: Minimum inhibitory activity against tetracycline-susceptible Escherichia coli strain ML308-225 (Tet B on plasmid R222); assay type: functional
Procedure, shortened: (§2)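 Inoculum about 10⁶ cfu/mL into two-fold dilutions from 200 to 0.030 µg/mL, made from a 10 mg/mL stock in H₂O or 1:1 H₂O/MeOH. Incubated 18–20 h at 37 °C; MIC = amount inhibiting growth.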

Escherichia coli [3] = assay: Minimum inhibitory activity against tetracycline-susceptible Escherichia coli strain ML308-225 (Tet A on plasmid pIP15); assay type: functional; procedure, shortened: as §2
Staphylococcus aureus [4] = assay: Minimum inhibitory activity against tetracycline-susceptible Staphylococcus aureus strain RN450; assay type: functional; procedure, shortened: as §1
Escherichia coli [5] = assay: (§3) Inhibitory activity against tetracycline uptake in everted membrane vesicles derived from Tc-resistant Escherichia coli bearing class B tetracycline resistance efflux protein (Tet); assay type: functional
Procedure, shortened: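 Everted inner membrane vesicles from E. coli D1-209 carrying plasmid R222 (class B Tc determinant on Tn10), energized with Li lactate; test compound added together with [³H]Tc. Accumulated [³H]Tc read at 2.5 min after energization, compared with uptake without analogue; CCCP-deenergized vesicles served as the negative control. IC50 = concentration giving 50% inhibition of uptake. Separately screened for disruption of the pH gradient by acridine orange fluorescence in vesicles from isogenic Tc-susceptible cells.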

Staphylococcus aureus [6] = assay: Minimum inhibitory activity against tetracycline-susceptible Staphylococcus aureus strain RN450 (Tet K on plasmid pT181); assay type: functional; procedure, shortened: as §2
Escherichia coli [7] = assay: Minimum inhibitory activity against tetracycline-susceptible Escherichia coli strain ML308-225 (Tet B on plasmid R222) in combination with doxycycline; No effect; assay type: functional, organism-based
Escherichia coli [8] = assay: Minimum inhibitory activity against tetracycline-susceptible Escherichia coli strain D31m4; assay type: functional; procedure, shortened: as §1
Escherichia coli [9] = assay: Minimum inhibitory activity against tetracycline-susceptible Escherichia coli strain D31m4 (Tet B on plasmid pHCMI); assay type: functional; details: in the assay text read “tetracycline-resistant” for “tetracycline-susceptible”; procedure, shortened: as §2
Enterococcus faecalis [10] = assay: Minimum inhibitory activity against tetracycline-susceptible Enterococcus faecalis strain ATCC 9790 (Tet L on plasmid MV158); assay type: functional; details: in the assay text read “tetracycline-resistant” for “tetracycline-susceptible”; procedure, shortened: as §2
Escherichia coli [11] = assay: Minimum inhibitory activity against tetracycline-susceptible Escherichia coli strain ML308-225; assay type: functional; procedure, shortened: as §1
Escherichia coli [12] = assay: as §3; assay type: functional; remark: listed apart in the source
Procedure, shortened: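 Everted inner-membrane vesicles from E. coli D1-209 carrying plasmid R222 (class B Tet on Tn10). Vesicles energized with Li lactate and given [³H]Tc together with the analogue. Accumulation read at 2.5 min against uptake without analogue. CCCP-deenergized vesicles served as negative control. IC50 is the concentration giving 50% inhibition of [³H]Tc uptake.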

Escherichia coli [13] = assay: Growth inhibitory activity against tetracycline-resistant ML308-225 bacterial strain of Escherichia coli; assay type: functional, organism-based
Procedure, shortened: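 MIC by two-fold broth dilution in Luria broth from a 10 mg/mL stock, test range 200 to 0.030 µg/mL. Compounds dissolved in H2O or 1:1 H2O/MeOH. Inoculum about 10⁶ cfu/mL. Incubated 18–20 h at 37 °C. MIC taken as the lowest amount that inhibited growth.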

Escherichia coli [14] = assay: Minimum inhibitory activity against tetracycline-susceptible Escherichia coli strain ML308-225 (Tet B on plasmid R222) in combination with doxycycline; no effect; assay type: functional, organism-based

## CN(C)[C@@H]1C(=O)C(C(N)=O)=C(O)[C@@]2(O)C(O)=C3C(=O)c4c(O)cccc4[C@H](CSCCCCl)C3[C@H](O)C12 (stereo partly specified)
Enterococcus faecalis [1]
  MIC: 0.6 µg/mL (≈ 1.08 µM)
Escherichia coli [2]
  MIC: > 50 µg/mL
Escherichia coli [3]
  MIC: 50 µg/mL (≈ 90.4 µM)
Staphylococcus aureus [4]
  MIC: 0.6 µg/mL (≈ 1.08 µM)
Escherichia coli [5]
  IC50: 0.6 µM
Staphylococcus aureus [6]
  MIC: 6.25 µg/mL (≈ 11.3 µM)
Escherichia coli [7]
  MIC: inactive
Escherichia coli [8]
  MIC: 2.5 µg/mL (≈ 4.52 µM)
Escherichia coli [9]
  MIC: 6.25 µg/mL (≈ 11.3 µM)
Enterococcus faecalis [10]
  MIC: 1.56 µg/mL (≈ 2.82 µM)
Escherichia coli [11]
  MIC: 10 µg/mL (≈ 18.1 µM)

## O=C1c2ccc(O)c(O)c2C(=O)c2c(O)ccc(O)c21 [QUINALIZARIN]
Escherichia coli [5]
  IC50: > 150 µM

## C=C1c2cccc(O)c2C(=O)C2(Cl)C(=O)[C@]3(O)C(O)=C(C(N)=O)C(=O)[C@@H](N(C)C)C3CC12 (stereo partly specified)
Escherichia coli [5]
  IC50: > 75 µM

## CC(=O)SC[C@H]1c2cccc(O)c2C(=O)C2=C(O)[C@]3(O)C(O)=C(C(N)=O)C(=O)[C@@H](N(C)C)C3[C@@H](O)C21 (stereo partly specified)
Escherichia coli [5]
  IC50: 4.6 µM

## CC(=O)OC1=CC[C@H]2CC3C(=C(O)c4c(O)cccc4C3O[Si](C)(C)C(C)(C)C)C(=O)[C@H]2C1 (stereo partly specified)
Escherichia coli [5]
  IC50: > 150 µM

## COc1cc(O)c2c(c1)C(=O)c1cc3c(c(O)c1C2=O)C(OC1OC(C)C(OC)C(O)C1OC)C(OC)C(C)(O)C3=O (stereo unspecified)
Escherichia coli [5]
  IC50: > 75 µM

## CC(=O)OC1=C(Sc2ccccc2)C[C@H]2Cc3cc4cccc(O)c4c(O)c3C(=O)[C@H]2C1
Escherichia coli [5]
  IC50: > 150 µM

## COc1cccc2c1C(=O)c1c(O)c3c(c(O)c1C2=O)C[C@@](O)(C(=O)CO)C[C@@H]3O[C@H]1C[C@H](N)[C@H](O)[C@H](C)O1 [DOXORUBICIN]
Escherichia coli [5]
  IC50: > 75 µM

## CN(C)[C@@H]1C(=O)C(C(N)=O)=C(O)[C@@]2(O)C(=O)C3C(=O)c4c(O)ccc(Cl)c4[C@@](C)(O)C3CC12 (stereo partly specified)
Escherichia coli [5]
  IC50: > 75 µM

## O=C(O)CC1CC(=O)c2c(O)ccc(Cl)c2S1 (stereo unspecified)
Escherichia coli [5]
  IC50: > 150 µM

## CCCSC[C@H]1c2cccc(O)c2C(=O)C2=C(O)[C@]3(O)C(O)=C(C(N)=O)C(=O)[C@@H](N(C)C)C3[C@@H](O)C21 (stereo partly specified)
Enterococcus faecalis [1]
  MIC: 1.25 µg/mL (≈ 2.41 µM)
Escherichia coli [2]
  MIC: > 50 µg/mL
Escherichia coli [3]
  MIC: > 50 µg/mL
Staphylococcus aureus [4]
  MIC: 0.6 µg/mL (≈ 1.16 µM)
Staphylococcus aureus [6]
  MIC: 12.5 µg/mL (≈ 24.1 µM)
Escherichia coli [7]
  MIC: inactive
Escherichia coli [8]
  MIC: 10 µg/mL (≈ 19.3 µM)
Escherichia coli [9]
  MIC: 12.5 µg/mL (≈ 24.1 µM)
Enterococcus faecalis [10]
  MIC: 1.56 µg/mL (≈ 3.01 µM)
Escherichia coli [11]
  MIC: 40 µg/mL (≈ 77.1 µM)

## O=CCC1CC(=O)c2c(O)ccc(Cl)c2S1 (stereo unspecified)
Escherichia coli [5]
  IC50: > 75 µM

## COC(=O)C12Oc3ccc(-c4ccc5c(c4O)C(O)=C4C(=O)CC(C)C(O)C4(C(=O)OC)O5)c(O)c3C(O)=C1C(=O)CC(C)C2O (stereo unspecified)
Escherichia coli [5]
  IC50: > 75 µM

## CN(C)c1ccc(O)c2c1CC1CC3[C@H](N(C)C)C(=O)C(C(N)=O)=C(O)[C@@]3(O)C(O)=C1C2=O (stereo partly specified)
Escherichia coli [5]
  IC50: 2.3 µM

## CN(C)[C@@H]1C(=O)C(C(N)=O)=C(O)[C@@]2(O)C(O)=C3C(=O)c4c(ccc([N+](=O)[O-])c4O)CC3CC12 (stereo partly specified)
Escherichia coli [5]
  IC50: 12.3 µM

## COc1cc(O)c2c(c1Cl)CC1CC3[C@H](N(C)C)C(=O)C(C(N)=O)=C(O)[C@@]3(O)C(O)=C1C2=O (stereo partly specified)
Escherichia coli [5]
  IC50: 19.5 µM

## CC1CC(=O)C2=C(O)c3c(O)ccc(O)c3CC2C1 (stereo unspecified)
Escherichia coli [5]
  IC50: > 130 µM

## COC(C(=O)[C@@H](O)C(C)O)C1Cc2cc3cc(O)c(C)c(O)c3c(O)c2C(=O)C1O (stereo partly specified)
Escherichia coli [5]
  IC50: > 100 µM

## CN(C)[C@@H]1C(=O)C(C(N)=O)=C(O)[C@@]2(O)C(O)=C3C(=O)c4c(O)cccc4SC3CC12 (stereo partly specified)
Escherichia coli [5]
  IC50: 4.6 µM

## CN(C)[C@@H]1C(=O)C(C(N)=O)=C(O)[C@@]2(O)C(O)=C3C(=O)c4c(O)cccc4[C@H](C[S+]([O-])c4ccccc4)C3CC12 (stereo partly specified)
Escherichia coli [5]
  IC50: 0.7 µM

## Cc1cc(O)c2c(c1O)C(=O)c1cc(O)cc(O)c1C2=O [CATENARIN]
Escherichia coli [5]
  IC50: > 150 µM

## COc1ccc(Cl)c2c1C(=O)CC(CC(=O)O)S2 (stereo unspecified)
Escherichia coli [5]
  IC50: > 150 µM

## CC(=O)C1CCC2C(=O)C3=C(O)c4c(O)ccc(O)c4CC3CC2C1 (stereo unspecified)
Escherichia coli [5]
  IC50: > 75 µM

## C[C@H]1c2cccc(O)c2C(=O)C2=C(O)[C@]3(O)C(=O)C(C(N)=O)=C(O)[C@@H](N(C)C)[C@@H]3[C@@H](O)[C@@H]21.O [DOXYCYCLINE]
Enterococcus faecalis [1]
  MIC: 0.25 µg/mL
Escherichia coli [2]
  MIC: > 50 µg/mL
Escherichia coli [3]
  MIC: 50 µg/mL
Staphylococcus aureus [4]
  MIC: 0.25 µg/mL
Escherichia coli [5]
  IC50: > 75 µM
Escherichia coli [12]
  MIC: 0.5 µg/mL
Staphylococcus aureus [6]
  MIC: 12.5 µg/mL
Escherichia coli [13]
  IC50: 9.2 µM
Escherichia coli [8]
  MIC: 0.5 µg/mL
Escherichia coli [9]
  MIC: 12.5 µg/mL
Enterococcus faecalis [10]
  MIC: 6.25 µg/mL

## COc1cc(O)c2c(c1)C(=O)c1cc3c(c(O)c1C2=O)C(OC1OC(C)C(O)C(O)C1OC)C(OC)C(C)(O)C3=O (stereo unspecified)
Escherichia coli [5]
  IC50: > 75 µM

## COC(=O)c1c(O)cccc1CC1CC(=O)[C@@]2(O)C(O)=C(C(N)=O)C(=O)[C@@H](N(C)C)C2C1 (stereo partly specified)
Escherichia coli [5]
  IC50: > 75 µM

## CN(C)[C@@H]1C(=O)C(C(N)=O)=C(O)[C@@]2(O)C(O)=C3C(=O)c4c(O)cccc4[C@H](CSCCC(=O)O)C3CC12 (stereo partly specified)
Enterococcus faecalis [1]
  MIC: 10 µg/mL (≈ 18.8 µM)
Escherichia coli [2]
  MIC: > 50 µg/mL
Escherichia coli [14]
  MIC: inactive
Escherichia coli [3]
  MIC: > 50 µg/mL
Staphylococcus aureus [4]
  MIC: 2.5 µg/mL (≈ 4.69 µM)
Staphylococcus aureus [6]
  MIC: 12.5 µg/mL (≈ 23.5 µM)
Escherichia coli [8]
  MIC: 20 µg/mL (≈ 37.6 µM)
Escherichia coli [9]
  MIC: > 50 µg/mL
Enterococcus faecalis [10]
  MIC: 3.12 µg/mL (≈ 5.86 µM)
Escherichia coli [11]
  MIC: > 40 µg/mL

## CN(C)[C@@H]1C(=O)C(C(N)=O)=C(O)[C@@]2(O)C(O)=C3C(=O)c4c(O)cccc4[C@H](CS)C3[C@H](O)C12 (stereo partly specified)
Escherichia coli [5]
  IC50: 4.6 µM

## COC(C(=O)[C@@H](O)[C@@H](C)O)C1Cc2cc3cc(O)cc(O)c3c(O)c2C(=O)C1O (stereo partly specified)
Escherichia coli [5]
  IC50: > 100 µM

## CC(=O)Oc1cccc2c1C(=O)C1=C(O)[C@]3(OC(C)=O)C(O)=C(C(N)=O)C(=O)[C@@H](N(C)C)C3CC1[C@]2(C)O (stereo partly specified)
Escherichia coli [5]
  IC50: > 75 µM

## O=CCC1CC(=O)c2c(O)cccc2S1 (stereo unspecified)
Escherichia coli [5]
  IC50: > 75 µM

## CN(C)c1ccc2c(c1O)C(=O)C1=C(O)[C@]3(O)C(O)=C(C(N)=O)C(=O)[C@@H](N(C)C)C3CC1C2 (stereo partly specified)
Escherichia coli [5]
  IC50: 15.4 µM

## CN(C)[C@@H]1C(=O)C(C(N)=O)=C(O)[C@@]2(O)C(=O)C3(F)C(=O)c4c(O)cccc4CC3CC12 (stereo partly specified)
Escherichia coli [5]
  IC50: > 75 µM
